Measurements taken from ChEMBL document CHEMBL1255491, “Altered growth, pigmentation, and antimicrobial susceptibility properties of Staphylococcus aureus due to loss of the major cold shock gene cspB” (2010).
In brackets after ≈: the same amount, converted by molar mass.

Legend:
Assay type in all cases: functional
[1] = tested on: Staphylococcus aureus; experiment: Antimicrobial activity against Staphylococcus aureus BD2 harboring wild-type cspB gene by Etest
Procedure, shortened: (§1)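 MIC by Etest strip (daptomycin, gentamicin, teicoplanin, trimethoprim-sulfamethoxazole), following the manufacturer's protocol with changes. Inoculum came from cells grown in TSB at 37°C for at least 20 h.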

[2] = tested on: Staphylococcus aureus; experiment: Antimicrobial activity against Staphylococcus aureus BD1 harboring aphA-3 insertion in cspB gene by Etest; procedure, shortened: as §1
[3] = tested on: Staphylococcus aureus; experiment: Antimicrobial activity against methicillin-resistant Staphylococcus aureus isolate COL by Etest; procedure, shortened: as §1
[4] = tested on: Staphylococcus aureus; experiment: Antimicrobial activity against methicillin-resistant Staphylococcus aureus COL grown at 37 degC and measured at 15 degC by Etest
Procedure, shortened: (§2)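 Strain COL was grown in TSB at 37°C to mid-log phase, split into equal halves, and kept 1 h at 37°C (control) or 15°C (cold shock). Etest strips for daptomycin, gentamicin or trimethoprim-sulfamethoxazole were then applied per the manufacturer.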

[5] = tested on: Staphylococcus aureus; experiment: Antimicrobial activity against methicillin-resistant Staphylococcus aureus COL grown at 15 degC and measured at 37 degC by Etest; procedure, shortened: as §2
[6] = tested on: Staphylococcus aureus; experiment: Antimicrobial activity against methicillin-resistant Staphylococcus aureus COL grown at 15 degC and measured at 15 degC by Etest
[7] = tested on: Staphylococcus aureus; experiment: Antimicrobial activity against methicillin-resistant Staphylococcus aureus COL grown at 37 degC and measured at 37 degC by Etest; procedure, shortened: as §2
[8] = tested on: Staphylococcus aureus; experiment: Ratio of MIC for methicillin-resistant Staphylococcus aureus COL grown at 37 degC and measured at 37 degC to MIC for methicillin-resistant Staphylococcus aureus COL grown at 37 degC and measured at 15 degC by Etest
[9] = tested on: Staphylococcus aureus; experiment: Ratio of MIC for methicillin-resistant Staphylococcus aureus COL grown at 15 degC and measured at 37 degC to MIC for methicillin-resistant Staphylococcus aureus COL grown at 15 degC and measured at 15 degC by Etest

Molecule	MIC [1] [µg/mL]	MIC [2] [µg/mL]	MIC [3] [µg/mL]	MIC [4] [µg/mL]	MIC [5] [µg/mL]	MIC [6] [µg/mL]	MIC [7] [µg/mL]	Ratio [8]	Ratio [9]
CC(=O)N[C@@H]1[C@H](Oc2c3cc4cc2Oc2ccc(cc2Cl)[C@@H](O[C@@H]2O[C@@H](CO)[C@@H](O)[C@H](O)[C@@H]2NC(C)=O)[C@@H]2NC(=O)[C@H](NC(=O)[C@@H]4NC(=O)[C@H]4NC(=O)[C@@H](Cc5ccc(c(Cl)c5)O3)NC(=O)[C@H](N)c3ccc(O)c(c3)Oc3cc(O)cc4c3)c3ccc(O)c(c3)-c3c(O[C@H]4O[C@H](CO)[C@@H](O)[C@@H](O)[C@@H]4O)cc(O)cc3[C@@H](C(=O)O)NC2=O)O[C@@H](CO)[C@@H](O)[C@@H]1O	2 (≈ 1.13 µM)	0.75 (≈ 0.424 µM)	3 (≈ 1.7 µM)						
GENTAMICIN	0.38	32	0.38	0.21	0.38	0.29	0.34		
CCCCCCCCCC(=O)N[C@@H](Cc1c[nH]c2ccccc12)C(=O)N[C@H](CC(N)=O)C(=O)N[C@@H](CC(=O)O)C(=O)N[C@@H]1C(=O)NCC(=O)N[C@@H](CCCN)C(=O)N[C@@H](CC(=O)O)C(=O)N[C@H](C)C(=O)N[C@@H](CC(=O)O)C(=O)NCC(=O)N[C@H](CO)C(=O)N[C@@H]([C@H](C)CC(=O)O)C(=O)N[C@@H](CC(=O)c2ccccc2N)C(=O)O[C@@H]1C	2 (≈ 1.23 µM)	0.064 (≈ 0.0395 µM)	1.5 (≈ 0.926 µM)	0.46 (≈ 0.284 µM)	1.5 (≈ 0.926 µM)	0.63 (≈ 0.389 µM)	1.5 (≈ 0.926 µM)	4	2.4
